# Assay results published in paper PMC2191018 (The Journal of Experimental Medicine, 1993).
# Like-named read-outs stand apart in the source and are kept apart here.
# Key:
# [1] = tested on: TCR of biotin-YIPSAEK(IASA)I-specific CTL clones; conditions: different cell types; cited from earlier work
# [2] = biological target: Kd molecule; conditions: cited from earlier work
# [3] = tested on: N9 TCR / Kd molecule; assay: Inhibition of N9 TCR photoaffinity labeling by competitor peptides and mAbs; type: binding, mouse; conditions: competitor peptide at 300-fold molar excess; N9 cells; SDS-PAGE 10%, nonreducing
# [4] = tested on: CTL clone N9; assay: 51Cr-release CTL recognition assay, clone N9; type: cell-based, mouse
# Method in brief: (§1)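 Test peptide derivatives were titrated in threefold dilutions on P815 target cells in a 51Cr-release assay at an E/T ratio of 3:1, run 4 h at 37°C. Specific lysis = 100 × (experimental − spontaneous)/(total − spontaneous). Relative antigenic activity = concentration of the reference photoprobe giving 50% maximal lysis divided by that of the variant.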
# [5] = tested on: TCR of biotin-YIPSAEK(IASA)I-specific CTL clones; assay: TCR photoaffinity labeling on living CTL clones; type: binding, mouse; conditions: for TCR photoaffinity labeling: 4-5 h 37 C, UV 312 nm 5 min, TCR immunoprecipitated, SDS-PAGE
# Method in brief: (§2)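 Live CTL clone cells were washed into DMEM with 0.5% FCS and 10 mM Hepes. They were incubated with biotinylated 125I-IASA photoprobe (~2,000 Ci/mmol) plus human β2m, 4-5 h at 37°C in 5% CO2, then UV irradiated at 312 nm for 5 min at 4°C. Cells were lysed in 0.7% NP-40 with leupeptin, PMSF and iodoacetamide. Kd (mAb 20-8-4S) or TCR-α/β (H57-597) was immunoprecipitated and run on 10% reducing SDS-PAGE.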
# [6] = tested on: biotin-YIPSAEK(IASA)I-specific CTL clones; assay: CTL recognition of peptide derivatives, statements over several clones; type: cell-based, mouse
# Method in brief: as §1
# [7] = biological target: Kd molecule; conditions: compared with isomeric IASA-YIPSAEK(biotin)I or the parent derivative; cited from earlier work
# [8] = biological target: Kd molecule; assay: Kd photoaffinity labeling on CTL clones; type: binding, mouse; conditions: UV irradiation, Kd immunoprecipitated, SDS-PAGE 10%, reducing
# Method in brief: as §2
substance,measurement,setting,value
IASA-YIPSAEK(biotin)I,TCR photoaffinity labeling,[1],failsto label
same,Kd photoaffinity labeling,[2],selectively labeled the Kd molecules
YIPSAEKI [PbCS 253-260],effect on N9 TCR labeling by biotin-YIPSAEK(125IASA)I,[3],abolished
biotin-YIPSAEK (4-azido benzoic acid [ABA]I [biotin-YIPSAEK(ABA)I],efficiency of recognition relative to the original photoprobe,"[4]; clone N9, versus biotin-YIPSAEK(IASA)I",about 50 times
biotin-YIPSAEK(125IASA)I,TCR photoaffinity labeling,[5]; clone N1,No significant TCR labeling
same,TCR photoaffinity labeling,[5]; clone N4,showed TCR photoaffinity labeling
same,TCR photoaffinity labeling,[5]; clone N9,showed TCR photoaffinity labeling
same,photoaffinity-labeled TCR chain,"[5]; clone N9, two-dimensional gel electrophoresis",labeled both chains
same,TCR photoaffinity labeling,[5]; clone N11,showed TCR photoaffinity labeling
same,TCR photoaffinity labeling,[5]; clone O1,No significant TCR labeling
same,TCR photoaffinity labeling,[5]; clone O7,No significant TCR labeling
same,TCR photoaffinity labeling,[5]; clone O11,No significant TCR labeling
biotin-YIPSAEK(ASA)I,improvement of recognition on removal of the iodine from the IASA group,"[6]; the other four clones, versus biotin-YIPSAEK(IASA)I",6-12 fold
biotin-YIPSAEK(BA)I,recognition by clone N9 compared with the original conjugate,"[4]; clone N9, only clone among the eight to recognize this variant",as efficientlyas the original
biotin-YIPSAEK(IASA)I,recognition by clone O8,"[6]; additional clone 08, data not shown",recognized
same,binding to Kd molecules,[7],bound equally efficiently
same,Kd photoaffinity labeling,[2],could not
lZSlASA-YIPSAEK(biotin)I [125IASA-YIPSAEK(biotin)I],Kd photoaffinity labeling,[8]; clone N1,slightly reduced
same,Kd photoaffinity labeling,[8]; clone N4,efficient
same,Kd photoaffinity labeling,[8]; clone N6,efficient
same,Kd photoaffinity labeling,[8]; clone N9,efficient
same,Kd photoaffinity labeling,[8]; clone N11,slightly reduced
same,Kd photoaffinity labeling,[8]; clone O1,efficient
